Measurements from ChEMBL document CHEMBL4392838, “Binding pocket-based design, synthesis and biological evaluation of novel selective BRD4-BD1 inhibitors” (Bioorg Med Chem, 2019).

Legend:
[1] = Antifibrotic activity against human LX2 cells assessed as reduction in cell growth measured after 48 hrs by MTT assay; assay type: functional, cell-based; conditions: LX-2, 48 h
Procedure, shortened: (§1)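 Cells grown at 37 °C in 5% CO2. MCF-7, A549 and HT-29 cells were kept in RPMI 1640 with 10% FBS and pen/strep. HepG2, A375, NRK-49F and LX-2 cells were kept in high-glucose DMEM with 10% FBS and pen/strep. HLF-1 cells were kept in DMEM/F-12 (1:1) with 10% FBS. Cells seeded for exponential growth, exposed to a concentration range for 48 h, then MTT added for 4 h at 37 °C. Formazan dissolved in DMSO, absorbance read at 490 nm, IC50 fitted.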

[2] = target: T1, Bromodomain-containing protein 4 (Homo sapiens, UniProt O60885); assay: Inhibition of biotinylated H4 K5,8,12,16Ac peptide binding to GST-tagged BRD4 bromodomain1 (unknown origin) at 100 uM measured after 60 mins by AlphaScreen assay relative to control
Procedure, shortened: (§2)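 AlphaScreen proximity assay measuring binding of the tetra-acetylated (K5,8,12,16Ac) biotinylated histone H4 peptide to recombinant BRD4 BD1 or BD2. Buffer was 50 mM HEPES with BSA, at 1% DMSO in the 10X compound dilutions. Compound, bromodomain, peptide and histidine-conjugated acceptor beads were incubated 60 min at room temperature. Streptavidin donor beads were then added for 30 min in the dark, and the endpoint Alpha signal read. Inhibition taken at 100 µM, mean of three independent experiments.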

[3] = target: T1, Bromodomain-containing protein 4; assay: Inhibition of biotinylated H4 K5,8,12,16Ac peptide binding to GST-tagged BRD4 bromodomain2 (unknown origin) at 100 uM measured after 60 mins by AlphaScreen assay relative to control; procedure, shortened: as §2
HepG2 = assay: Antiproliferative activity against human HepG2 cells assessed as reduction in cell growth measured after 48 hrs by MTT assay; assay type: functional, cell-based; conditions: HepG2, 48 h; procedure, shortened: as §1
HT-29 = assay: Antiproliferative activity against human HT-29 cells assessed as reduction in cell growth measured after 48 hrs by MTT assay; assay type: functional, cell-based; conditions: HT-29, 48 h; procedure, shortened: as §1
A-375 = assay: Antiproliferative activity against human A375 cells assessed as reduction in cell growth measured after 48 hrs by MTT assay; assay type: functional, cell-based; conditions: A-375, 48 h; procedure, shortened: as §1
MCF7 = assay: Antiproliferative activity against human MCF7 cells assessed as reduction in cell growth measured after 48 hrs by MTT assay; assay type: functional, cell-based; conditions: MCF7, 48 h; procedure, shortened: as §1
NRK-49F = assay: Antifibrotic activity against rat NRK-49F cells assessed as reduction in cell growth measured after 48 hrs by MTT assay; assay type: functional, cell-based; procedure, shortened: as §1
[4] = target: T1, Bromodomain-containing protein 4; assay: Inhibition of biotinylated H4 K5,8,12,16Ac peptide binding to GST-tagged BRD4 bromodomain1 (unknown origin) measured after 60 mins by AlphaScreen assay
[5] = Antifibrotic activity against human HLF1 cells assessed as reduction in cell growth measured after 48 hrs by MTT assay; assay type: functional, cell-based; conditions: HLF1, 48 h; procedure, shortened: as §1
A549 = assay: Antiproliferative activity against human A549 cells assessed as reduction in cell growth measured after 48 hrs by MTT assay; assay type: functional, cell-based; conditions: A549, 48 h; procedure, shortened: as §1

Row | SMILES | inhibition [2] [%] | inhibition [3] [%] | IC50 (HepG2) [µM] | IC50 (HT-29) [µM] | IC50 (A-375) [µM] | IC50 (MCF7) [µM] | IC50 [4] [µM] | IC50 (A549) [µM] | IC50 [1] [µM] | IC50 (NRK-49F) [µM] | IC50 [5] [µM]
1 | CC(=O)C(C)n1c(=O)nc(-c2ccccc2)c2c3c(sc21)CCCC3 (stereo not drawn) | 30 | 13.6 | – | – | – | – | – | – | > 300 | – | –
2 | CCc1c(C)sc2c1c(-c1ccccc1)nc(=O)n2Cc1c(C)noc1C | 9.5 | 17.8 | – | – | – | – | – | – | > 300 | – | –
3 | Cn1c(=O)nc(-c2ccccc2)c2c3c(sc21)CCCC3 | 42.6 | 66.2 | – | – | – | – | – | – | > 300 | – | –
4 | CC(=O)Cn1c(=O)nc(-c2ccccc2)c2c3c(sc21)CCCC3 | 23.7 | 17.2 | – | – | – | – | – | – | > 300 | – | –
5 | COC(=O)C1CCc2c(sc3c2c(-c2ccccc2)nc(=O)n3Cc2c(C)noc2C)C1 (stereo not drawn) | 19 | 9 | – | – | – | – | – | – | > 300 | – | –
6 | CNC(=O)Cn1c(=O)nc(-c2ccccc2)c2c3c(sc21)CCCC3 | 38.5 | 3.1 | – | – | – | – | – | – | > 300 | – | –
7 | Cc1noc(C)c1Cn1c(=O)nc(-c2ccc(Cl)cc2)c2c3c(sc21)CC(c1ccccc1)CC3 (stereo not drawn) | – | 15.1 | – | – | – | – | 6 | – | 28.8 | – | –
8 | CC(C)(C)C1CCc2c(sc3c2c(-c2ccc(Cl)cc2)nc(=O)n3Cc2cnc(Cl)s2)C1 (stereo not drawn) | – | – | – | – | – | – | – | – | > 300 | – | –
9 | Cc1noc(C)c1Cn1c(=O)nc(-c2ccccc2)c2c3c(sc21)CCC3 | 23 | 19.8 | – | – | – | – | – | – | > 300 | – | –

The next lines start with results.

Row | inhibition [2] [%] | inhibition [3] [%] | IC50 (HepG2) [µM] | IC50 (HT-29) [µM] | IC50 (A-375) [µM] | IC50 (MCF7) [µM] | IC50 [4] [µM] | IC50 (A549) [µM] | SMILES | IC50 [1] [µM] | IC50 (NRK-49F) [µM] | IC50 [5] [µM]
10 | – | 57.2 | 14.5 | 98 | 6.5 | > 100 | 18.5 | 95.1 | COc1ccc(-c2nc(=O)n(Cc3cnc(Cl)s3)c3sc4c(c23)CCC(C(C)(C)C)C4)cc1 (stereo not drawn) | 12.4 | 11.2 | 14.6
11 | – | 23.4 | 26.4 | 33.8 | 13.6 | 78.3 | 2.4 | 66.5 | Cc1noc(C)c1Cn1c(=O)nc(-c2ccc(Cl)cc2)c2c3c(sc21)CC(C(C)(C)C)CC3 (stereo not drawn) | 10.4 | 26.3 | 18.9
12 | – | 28.3 | 2.4 | 54.4 | 14.7 | > 100 | 22.7 | 31.9 | CC(C)(C)C1CCc2c(sc3c2c(-c2ccccc2)nc(=O)n3Cc2cnc(Cl)s2)C1 (stereo not drawn) | 4.2 | 6 | 7.6
13 | 44.9 | 14.5 | – | – | – | – | – | – | O=c1nc(-c2ccc(Cl)cc2)c2c3c(sc2n1Cc1cnc(Cl)s1)CC(c1ccccc1)CC3 (stereo not drawn) | 98.2 | – | –
14 | – | 42.2 | 15.1 | 13 | 14.2 | 10.4 | 11.4 | 18.9 | COc1ccc(-c2nc(=O)n(Cc3c(C)noc3C)c3sc4c(c23)CCC(C(C)(C)C)C4)cc1 (stereo not drawn) | 12.9 | 22.2 | 14.1
